# TNAP inh hiacc = human TNAP enzyme inhibitors, primary screen, biochemical, luminescent, high phosphate acceptor level, uHTS. Alkaline phosphatase, tissue-nonspecific isozyme (Homo sapiens), P05186. purified TNAP, CDP-star luminescence, 1 M DEA. inhibition, % at 20 µM. 0.03% of 200,000 active. AID 1135, 2008;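 active = over 50% inhibition of tissue-nonspecific alkaline phosphatase at 20 µM in the single-dose screen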;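 note: plate controls were DMSO wells for no effect and EDTA-quenched wells as full inhibition for full effect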
# CHT block = inhibitors of human choline transporter CHT; High affinity choline transporter 1 (Homo sapiens), Q9GZV3; CHT-expressing cells, membrane potential dye, choline response; active compounds read low; B-score at 10 µM; 0.86% of 310,000 active; AID 488975, 2010;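 active = B-score over 3 SD under the library average, and starting fluorescence ratio not unusually high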;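 note: choline stimulus applied at its EC90 after an EC20 pre-addition; B-score computed on integrated fluorescence ratio after choline addition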
# Target sequence (Q9GZV3 whole entry, looked up): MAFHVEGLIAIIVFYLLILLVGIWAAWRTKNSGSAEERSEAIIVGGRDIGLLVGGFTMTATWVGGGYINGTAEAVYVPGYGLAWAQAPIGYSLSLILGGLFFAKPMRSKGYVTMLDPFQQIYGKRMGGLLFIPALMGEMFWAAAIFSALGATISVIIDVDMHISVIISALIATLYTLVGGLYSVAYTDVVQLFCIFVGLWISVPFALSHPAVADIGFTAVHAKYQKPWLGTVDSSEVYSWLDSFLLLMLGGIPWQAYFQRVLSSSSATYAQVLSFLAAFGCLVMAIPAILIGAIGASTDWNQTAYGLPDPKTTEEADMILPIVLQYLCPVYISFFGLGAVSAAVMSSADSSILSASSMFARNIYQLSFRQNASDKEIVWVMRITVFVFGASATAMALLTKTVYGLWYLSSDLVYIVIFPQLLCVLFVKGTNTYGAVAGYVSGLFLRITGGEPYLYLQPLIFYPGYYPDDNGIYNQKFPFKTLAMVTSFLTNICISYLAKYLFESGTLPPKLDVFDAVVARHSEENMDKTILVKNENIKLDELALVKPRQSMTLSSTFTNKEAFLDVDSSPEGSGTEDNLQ
# CHT PAM = CHT positive allosteric modulators, primary screen, cell-based, membrane potential dye, choline EC20; High affinity choline transporter 1 (Homo sapiens), Q9GZV3; CHT-expressing cells; active compounds read high; LV-AA mutant CHT in HEK293 cells; B-score at 10 µM; 0.49% of 310,000 active; AID 488977, 2010;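 active = initial fluorescence not abnormally high and integrated response B-score, plate-corrected, over 3 SD above library mean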
# ABCB6 inh 2 = ABCB6 transporter inhibitors, primary screen, K562-ABCB6 cells, flow cytometry, MLPCN library. ATP-binding cassette sub-family B member 6 (Homo sapiens), Q9NP58. K562-ABCB6 porphyrin accumulation, 1 h; active compounds read low. fluorescence ratio to DMSO, % at 10 µM. 0.19% of 360,000 active;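 active = fluorescence ratio to DMSO below 75%, the collection mean minus 3 SD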;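 note: signal is porphyrin accumulated inside mitochondria; 100% equals median channel fluorescence of DMSO control wells; lower ratio means ABCB6 inhibition with less porphyrin fluorescence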
# TNAP inh noacc = human TNAP enzyme inhibitors, primary screen, biochemical, luminescent, no phosphate acceptor, uHTS. 0.26% of 200,000 active. inhibition, % at 20 µM. purified TNAP, CDP-star luminescence, 30 min. AID 1012, 2008. Alkaline phosphatase, tissue-nonspecific isozyme (Homo sapiens), P05186;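 active = tissue-nonspecific alkaline phosphatase inhibition above about 50% at 20 µM in the single-dose screen, limit read from the data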;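 note: 0% = DMSO negative control and 100% = EDTA positive control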
# TNAP act hi DEA = TNAP activators at high phosphate acceptor level, primary screen, biochemical, luminescence, uHTS. purified TNAP, CDP-star luminescence, 1 M DEA, 30 min; active compounds read high; 0 = EDTA background, 1 = DMSO-only activity. 200,000 tested, under 10 active. Alkaline phosphatase, tissue-nonspecific isozyme (Homo sapiens), P05186. activation factor at 20 µM;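 active = activation factor at least 2 at 20 µM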
#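 Control set: EDTA negative control, DMSO positive control / Assay system: human TNAP / Quantity: TNAP 1/800 final / Evaluation: TNAP activation factor scaled between EDTA and DMSO control wells / Measured by: luminescent substrate turnover signal / Compound dosing: one dose, 20 µM / Times: 30 min enzyme reaction at room temperature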
# CHT activ conf = CHT activators, confirmation, cell-based, membrane potential dye, duplicate. shares compounds with CHT PAM. CHT-expressing cells, membrane potential dye fluorescence (FDSS); % of choline EC20–EC90 response window; HEK293 expressing CHT LV-AA mutant; choline added at its EC20. activation, % at 10 µM. 91% of 2,500 active. AID 504833, 2011;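 active = primary screen active, with duplicate mean activation above negative control mean plus 3 SD, cut at about 11% in these data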
# HEK293 MP dye = membrane potential response in parental HEK293 cells, counter-screen for CHT activator project, cell-based, membrane potential dye; shares compounds with CHT PAM; membrane potential dye fluorescence (FDSS); measured after EC20 choline addition; ratio readout change at 10 µM, hits read low; 62% of 2,500 active; AID 623908, 2012;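 active = duplicate-averaged ratio beyond 3 SD from buffer wells, up or down, though filed actives are nearly all decreases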
# * = called active by the depositor; i = inactive; . = not tested or not shown. Shown are actives, neighbours in structure and some others; about 1.4% of the full set was active somewhere.
SMILES,TNAP inh hiacc,CHT block,CHT PAM,ABCB6 inh 2,TNAP inh noacc,TNAP act hi DEA,CHT activ conf,HEK293 MP dye
CN1CCN(c2ccc([N+](=O)[O-])cc2NC(=O)c2cccs2)CC1,.,i,6.6*,102,.,.,52*,-82*
CC(=O)Nc1ccc(Nc2nnc(-c3ccc(C)c(S(N)(=O)=O)c3)c3ccccc23)cc1,.,i,i,181,.,.,.,.
COc1ccc(-n2c(C)nn(CCOc3ccccc3)c2=O)cc1,-1,i,i,99,-7,1,.,.
COc1ccc(N2CCc3c(C)nc4c(OC)cccc4c32)cc1,-2,i,i,92,-9,1,33*,-56*
O=C(CCNC(=O)N1CC(=O)Nc2ccccc21)NCc1ccc(Cl)cc1,.,.,.,101,.,.,.,.
C=CC[n+]1ccc2ccccc2c1C,-1,i,7.7*,104,6,1,65*,-61*
CN(C)c1ccc(NC(=O)Nc2nc(C(N)C3CCCCC3)cs2)cc1 (configuration not stated),.,.,.,97,.,.,.,.
O=C(NC1CCCC1)C(c1ccsc1)N(Cc1ccco1)C(=O)Cc1cccs1 (configuration not stated),-5,i,7.4*,97,-12,1.1,33*,i
Cc1nc2c(C(=O)NCCC(C)C)c[nH]n2c(=O)c1Cl,-4,i,i,101,-8,1,.,.
COc1cc2c(cc1OC)C(c1cccc([N+](=O)[O-])c1)N(C(=O)c1ccc(F)cc1)CC2 (configuration not stated),-4,i,7.1*,101,4,1,46*,i
CCn1ncc([C@@H]2C[C@H]3CN(Cc4cccc(Cl)c4)C(=O)[C@]34CCCN24)c1C,-4,i,i,96,-4,1,.,.
CCCc1nnc(NC(=O)CCC(=O)N2CCN(Cc3cc(Cl)ccc3OC)CC2)s1,.,i,i,94,.,.,.,.
Cc1cc(NC(=O)CSc2ccc3nnc(-c4cccnc4)n3n2)no1,-5,i,9.3*,98,-12,1.1,49*,-42*
CCCCCCCC[n+]1c(C)n(-c2ccccc2)c2ccc(NC(C)=O)cc21,-8,i,10*,107,-10,1.1,78*,-33*
COc1ccccc1NS(=O)(=O)c1cc(N)ccc1N1CCOCC1,.,.,.,101,.,.,.,.
COc1c(-c2ccc([N+](=O)[O-])cc2[N+](=O)[O-])c(=O)n(C)c(=O)n1C,.,i,i,100,.,.,.,.
CCC1CCCCN1CCNC(=O)CCS(=O)(=O)c1ccc(Br)cc1 (configuration not stated),-6,i,i,103,-8,1.1,.,.
NC(N)=NC(=O)c1nc(Cl)c(N)nc1N,-1,i,7.2*,105,-8,1,18*,-41*
Cc1ccc(/C=C(\NC(=O)c2ccccc2)C(=O)OCc2ccccc2)cc1,3,i,i,101,-9,1,.,.
Cc1ccc(-c2cn(-c3ccc(OC(F)F)cc3)c3[n+]2CCCCC3)cc1,.,i,i,91,.,.,57*,i
CC1=CC[C@@]23CCCN2C(=O)CCC[C@H]3C1,.,.,.,99,.,.,.,.
CCOC(=O)c1ncccc1NC(=O)CC(=O)Nc1cccnc1C(=O)OCC,.,i,i,97,.,.,32*,-36*
CCCCN(C)CCNC(=O)c1nn(-c2ccc(OC)cc2)c(=O)c2c1c1ccccc1n2C,-4,i,i,96,-5,1,29*,-31*
Cc1cc(C)c(C#N)c(SCc2cn3ccccc3n2)n1,-2,i,6.5*,97,-10,1,51*,-46*
O=C(CSc1nnc(SCc2ccc(Cl)cc2)s1)N/N=C/c1ccccc1C(=O)O,.,i,i,93,.,.,.,.
SMILES,TNAP inh hiacc,CHT block,CHT PAM,ABCB6 inh 2,TNAP inh noacc,TNAP act hi DEA,CHT activ conf,HEK293 MP dye
NC(=O)C[n+]1cccc2ccccc21,-6,i,i,102,-12,1.1,.,.
CCOC(=O)c1cc(-c2ccncc2)nc2c1c(C)nn2-c1ccccn1,.,i,7.7*,94,.,.,30*,-20*
CN(C)c1ccc(/C=C/c2cccc[n+]2[O-])cc1,.,i,i,97,.,.,.,.
Cn1c(=O)c2c(nc(N3CCOCC3)n2CCc2ccccc2)n(C)c1=O,2,i,i,100,-5,1,.,.
CCOC(=O)c1sc(NC(=O)CCN2C(=O)c3ccccc3C2=O)c(C(=O)OCC)c1C,-2,i,i,97,-11,1,.,.
CC(=O)N/C(=C\c1ccccc1)C(=O)OC(C)C(=O)NCc1ccccc1 (configuration not stated),.,i,i,101,.,.,.,.
O=C(NCc1cccnc1)c1cccn2c(=O)c3sccc3nc12,-3,i,7.8*,91,-12,1,54*,-53*
O=C1OC(CC(=O)N(Cc2nnc(-c3ccccc3Cl)o2)C2CC2)c2ccccc21 (configuration not stated),.,.,.,89,.,.,.,.
c1cncc(Nc2nc(-c3ccncc3)cs2)c1,-8,i,7.5*,98,-12,1.1,46*,-49*
Cn1c(=O)c2c(nc(SCCN3CCCCC3)n2Cc2ccccc2)n(C)c1=O,-5,i,i,100,-11,1,46*,-59*
Cn1cccc1-c1cc(C(=O)N/N=C/c2ccc(Cl)cc2)[nH]n1,.,i,i,105,.,.,.,.
